Format in all cases: functional
The subject of one test is Mycosphaerella arachidis. Nature of the test: Fungicidal activity against Mycosphaerella arachidis at 50 ug/ml by growth inhibition method. The following applies: read-out: GI. An outline of the steps:
(§1)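 Mycelial growth inhibition on potato dextrose agar. The panel covered Alternaria solani, Botrytis cinerea, Cercospora arachidicola, C. beticola, Colletotrichum lagenarium, Fusarium oxysporum, Gibberella zeae, Puccinia triticina, Phytophthora infestans, Physalospora piricola, Pellicularia sasakii and Rhizoctonia solani.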

For the next test, the system named is Fusarium graminearum. Description: Fungicidal activity against Fusarium graminearum at 50 ug/ml by growth inhibition method. The following applies: read-out: GI. A digest of the protocol:
as §1

The test system of another test is Thanatephorus cucumeris. Nature of the test: Fungicidal activity against Thanatephorus cucumeris at 50 ug/ml by growth inhibition method. The following applies: read-out: GI. A digest of the protocol:
as §1

For a further test, the system named is Rhizoctonia solani. Nature of the test: Fungicidal activity against Rhizoctonia solani at 50 ug/ml by growth inhibition method. The note with it: read-out: GI. An outline of the steps:
as §1

The test system of another test is Phytophthora infestans. Nature of the test: Fungicidal activity against Phytophthora infestans at 50 ug/ml by growth inhibition method. The note with it: read-out: GI. An outline of the steps:
as §1

In test [1] the test system is Tobacco mosaic virus. Nature of the test: In vitro antiviral activity against Tobacco mosaic virus (TMV) infected tobacco leaves at 500 ug/ml.
The test system of test [2] is Tobacco mosaic virus. Description: In vitro antiviral activity against Tobacco mosaic virus (TMV) infected tobacco leaves at 100 ug/ml.
The next test relates to Colletotrichum lagenaria. Nature of the test: Fungicidal activity against Colletotrichum lagenaria at 50 ug/ml by growth inhibition method. The following applies: read-out: GI. An outline of the steps:
as §1

Another test relates to Cercospora beticola. Description: Fungicidal activity against Cercospora beticola at 50 ug/ml by growth inhibition method. The note with it: read-out: GI. A digest of the protocol: as §1
For a further test, the system named is Puccinia triticina. Description: Fungicidal activity against Puccinia triticina at 50 ug/ml by growth inhibition method. The following applies: read-out: GI. An outline of the steps: as §1
For test [3], the system named is Botryosphaeria berengeriana. Description: Fungicidal activity against Botryosphaeria berengeriana at 50 ug/ml by growth inhibition method. The following applies: read-out: GI. A digest of the protocol:
as §1

A further test has as its system Alternaria solani. Nature of the test: Fungicidal activity against Alternaria solani at 50 ug/ml by growth inhibition method. The note with it: read-out: GI. A digest of the protocol: as §1

SMILES strings stand for the structures.

Regarding `Cc1ccc(N(C(=O)c2nnsc2C)C(C(=O)NC(C)C)c2ccccc2[N+](=O)[O-])cc1F` (stereo not drawn), the inhibition of growth at 50 µg/mL worked out at 0% in the test on Mycosphaerella arachidis; 27% in the test on Fusarium graminearum; 39% with Thanatephorus cucumeris; 2% with Rhizoctonia solani; 0% in the test with Phytophthora infestans; 14% in the test with Colletotrichum lagenaria. The inhibition of growth at 50 µg/mL in the test with Cercospora beticola is 25%; in the test with Puccinia triticina, 0%; in test [3], 19%; with Alternaria solani, 0%. Further, at 500 µg/mL the inhibition in the test on Tobacco mosaic virus [1] was 24%. Besides, at 100 µg/mL the inhibition in the test with Tobacco mosaic virus [2] was 11%.
As to `Cc1ccc(N(C(=O)c2nnsc2C)C(C(=O)NC(C)C)c2ccc(C(F)(F)F)cc2)cc1F` (stereo not drawn), the inhibition of growth at 50 µg/mL in the test with Mycosphaerella arachidis worked out at 0%; in the test on Fusarium graminearum, 0%; in the test with Thanatephorus cucumeris, 11%; in the test on Rhizoctonia solani, 15%; with Phytophthora infestans, 25%; in the test with Colletotrichum lagenaria, 0%. The inhibition of growth at 50 µg/mL was 25% in the test on Cercospora beticola, 0% in the test with Puccinia triticina, 0% in [3] and 0% with Alternaria solani. Further, the inhibition at 500 µg/mL in the test with Tobacco mosaic virus [1] amounted to 45%. In the test on Tobacco mosaic virus [2], this compound returned an inhibition at 100 µg/mL of 14%.
`Cc1ccc(N(C(=O)c2nnsc2C)C(C(=O)NC(C)C)c2cccc([N+](=O)[O-])c2)cc1F` (stereo not drawn): the inhibition of growth at 50 µg/mL came to 27% in the test with Mycosphaerella arachidis; 45% with Fusarium graminearum; 0% in the test with Thanatephorus cucumeris; 15% with Rhizoctonia solani; 13% in the test on Phytophthora infestans; 29% in the test on Colletotrichum lagenaria. Moreover, the inhibition of growth at 50 µg/mL in the test on Cercospora beticola was determined as 25%; in the test with Puccinia triticina it was 14%; in test [3], 0%; in the test on Alternaria solani, 13%. In the test with Tobacco mosaic virus [1], this compound came in with an inhibition at 500 µg/mL of 14%. This compound came in with an inhibition at 100 µg/mL in the test on Tobacco mosaic virus [2] of 4%.
Take `Cc1cccc(C(C(=O)NC(C)C)N(C(=O)c2nnsc2C)c2ccc(C)c(F)c2)c1` (stereo not drawn): the inhibition of growth at 50 µg/mL in the test with Mycosphaerella arachidis is 9%; with Fusarium graminearum it was 0%; in the test on Thanatephorus cucumeris it was 0%; with Rhizoctonia solani, 0%; in the test on Phytophthora infestans, 13%; with Colletotrichum lagenaria, 0%. Also, the inhibition of growth at 50 µg/mL turned out to be 25% with Cercospora beticola, 0% in the test on Puccinia triticina, 0% in test [3] and 0% with Alternaria solani. The inhibition at 500 µg/mL with Tobacco mosaic virus [1] was determined as 35%. Further, the inhibition at 100 µg/mL with Tobacco mosaic virus [2] stood at 14%.
As for `Cc1ccc(N(C(=O)c2nnsc2C)C(C(=O)NC2CCCCC2)c2ccccc2C(F)(F)F)cc1F` (stereo not drawn), the inhibition of growth at 50 µg/mL in the test with Mycosphaerella arachidis worked out at 0%; with Fusarium graminearum it was 0%; in the test on Thanatephorus cucumeris, 0%; in the test with Rhizoctonia solani, 4%; in the test on Phytophthora infestans, 25%; in the test with Colletotrichum lagenaria it was 14%. Besides, the inhibition of growth at 50 µg/mL was 25% with Cercospora beticola, 0% in the test on Puccinia triticina, 0% in test [3] and 44% in the test on Alternaria solani. The inhibition at 500 µg/mL with Tobacco mosaic virus [1] worked out at 20%. Besides, the inhibition at 100 µg/mL in the test on Tobacco mosaic virus [2] is 31%.
As to `Cc1ccc(N(C(=O)c2nnsc2C)C(C(=O)NC2CCCCC2)c2cccc([N+](=O)[O-])c2)cc1F` (stereo not drawn), the inhibition of growth at 50 µg/mL is 0% in the test on Mycosphaerella arachidis; 0% in the test on Fusarium graminearum; 0% in the test with Thanatephorus cucumeris; 4% in the test with Rhizoctonia solani; 44% with Phytophthora infestans; 0% in the test with Colletotrichum lagenaria. Besides, the inhibition of growth at 50 µg/mL in the test with Cercospora beticola was determined as 25%; in the test with Puccinia triticina, 0%; in test [3], 0%; in the test on Alternaria solani, 0%. This compound also registered an inhibition at 500 µg/mL in the test on Tobacco mosaic virus [1] of 57%. Moreover, in the test with Tobacco mosaic virus [2], the inhibition at 100 µg/mL was 9%.
In the case of `Cc1ccc(N(C(=O)c2nnsc2C)C(C(=O)NC2CCCCC2)c2ccccc2[N+](=O)[O-])cc1F` (stereo not drawn), the inhibition of growth at 50 µg/mL was 27% in the test on Mycosphaerella arachidis; 0% in the test on Fusarium graminearum; 0% in the test with Thanatephorus cucumeris; 9% in the test with Rhizoctonia solani; 50% in the test with Phytophthora infestans; 0% with Colletotrichum lagenaria. Moreover, the inhibition of growth at 50 µg/mL in the test on Cercospora beticola worked out at 25%; in the test with Puccinia triticina it was 0%; in test [3] it was 12%; with Alternaria solani it was 0%. In the test on Tobacco mosaic virus [1], this compound yielded an inhibition at 500 µg/mL of 11%. In addition, testing at 100 µg/mL in the test on Tobacco mosaic virus [2] gave an inhibition of 5%.
For the compound `Cc1ccc(N(C(=O)c2nnsc2C)C(C(=O)NC(C)C)c2ccccc2C)cc1F` (stereo not drawn), the inhibition of growth at 50 µg/mL stood at 36% with Mycosphaerella arachidis; 27% in the test with Fusarium graminearum; 0% in the test on Thanatephorus cucumeris; 22% in the test on Rhizoctonia solani; 31% in the test with Phytophthora infestans; 50% in the test on Colletotrichum lagenaria. Also, the inhibition of growth at 50 µg/mL in the test on Cercospora beticola was found to be 0%; in the test on Puccinia triticina, 0%; in test [3] it was 0%; with Alternaria solani, 56%. In the test with Tobacco mosaic virus [1], this compound came in with an inhibition at 500 µg/mL of 55%. In the test on Tobacco mosaic virus [2], this compound displayed an inhibition at 100 µg/mL of 36%.
Regarding `Cc1ccc(N(C(=O)c2nnsc2C)C(C(=O)NC(C)C)c2cccc(C(F)(F)F)c2)cc1F` (stereo not drawn), the inhibition of growth at 50 µg/mL with Mycosphaerella arachidis came to 27%; in the test on Fusarium graminearum, 36%; in the test with Thanatephorus cucumeris, 4%; in the test with Rhizoctonia solani, 22%; in the test on Phytophthora infestans, 0%; in the test with Colletotrichum lagenaria, 14%. In addition, the inhibition of growth at 50 µg/mL came out at 25% in the test with Cercospora beticola, 14% with Puccinia triticina, 8% in test [3] and 0% in the test with Alternaria solani. This compound had an inhibition at 500 µg/mL in the test with Tobacco mosaic virus [1] of 51%. In addition, in the test with Tobacco mosaic virus [2], the inhibition at 100 µg/mL was found to be 19%.
As to `Cc1ccc(N(C(=O)c2nnsc2C)C(C(=O)NC(C)C)c2ccccc2Cl)cc1F` (stereo not drawn), the inhibition of growth at 50 µg/mL with Mycosphaerella arachidis was 0%; in the test with Fusarium graminearum, 0%; in the test with Thanatephorus cucumeris, 0%; in the test with Rhizoctonia solani, 0%; in the test with Phytophthora infestans, 25%; in the test with Colletotrichum lagenaria, 14%. Besides, the inhibition of growth at 50 µg/mL (in the test on Cercospora beticola; with Puccinia triticina; in [3]; in the test with Alternaria solani) was 0% each time. In the test with Tobacco mosaic virus [1], this compound came in with an inhibition at 500 µg/mL of 17%. The same compound displayed an inhibition at 100 µg/mL in the test with Tobacco mosaic virus [2] of 23%.
In the case of `Cc1ccc(N(C(=O)c2nnsc2C)C(C(=O)NC(C)C)c2cccc(F)c2)cc1F` (stereo not drawn), the inhibition of growth at 50 µg/mL in the test with Mycosphaerella arachidis is 27%; with Fusarium graminearum it was 5%; in the test with Thanatephorus cucumeris it was 0%; with Rhizoctonia solani, 43%; with Phytophthora infestans, 19%; in the test on Colletotrichum lagenaria, 57%. Also, the inhibition of growth at 50 µg/mL in the test on Cercospora beticola is 25%; in the test with Puccinia triticina it was 0%; in [3] it was 0%; with Alternaria solani, 44%. The inhibition at 500 µg/mL in the test with Tobacco mosaic virus [1] turned out to be 30%. The compound also yielded an inhibition at 100 µg/mL with Tobacco mosaic virus [2] of 50%.
Turning to `Cc1ccc(N(C(=O)c2nnsc2C)C(C(=O)NC2CCCCC2)c2ccccc2F)cc1F` (stereo not drawn), the inhibition of growth at 50 µg/mL in the test on Mycosphaerella arachidis amounted to 55%; with Fusarium graminearum it was 73%; in the test on Thanatephorus cucumeris, 0%; with Rhizoctonia solani, 59%; in the test on Phytophthora infestans it was 50%; in the test on Colletotrichum lagenaria, 57%. Moreover, the inhibition of growth at 50 µg/mL in the test with Cercospora beticola was 25%; in the test with Puccinia triticina it was 0%; in [3] it was 0%; in the test on Alternaria solani it was 63%. This compound came in with an inhibition at 500 µg/mL with Tobacco mosaic virus [1] of 58%. In the test on Tobacco mosaic virus [2], at 100 µg/mL the inhibition was 33%.
Turning to `Cc1ccc(N(C(=O)c2nnsc2C)C(C(=O)NC2CCCCC2)c2cccc(C(F)(F)F)c2)cc1F` (stereo not drawn), the inhibition of growth at 50 µg/mL was determined as 27% with Mycosphaerella arachidis; 14% with Fusarium graminearum; 13% in the test with Thanatephorus cucumeris; 22% with Rhizoctonia solani; 25% in the test on Phytophthora infestans; 29% in the test with Colletotrichum lagenaria. Further, the inhibition of growth at 50 µg/mL came out at 25% in the test with Cercospora beticola, 0% in the test on Puccinia triticina, 0% in test [3] and 25% in the test on Alternaria solani. Besides, in the test with Tobacco mosaic virus [1], the inhibition at 500 µg/mL is 72%. Testing at 100 µg/mL in the test with Tobacco mosaic virus [2] gave an inhibition of 35%.
Regarding `Cc1ccc(N(C(=O)c2nnsc2C)C(C(=O)NC2CCCCC2)c2ccc([N+](=O)[O-])cc2)cc1F` (stereo not drawn), the inhibition of growth at 50 µg/mL stood at 45% with Mycosphaerella arachidis; 0% in the test with Fusarium graminearum; 0% with Thanatephorus cucumeris; 2% in the test on Rhizoctonia solani; 50% with Phytophthora infestans; 14% with Colletotrichum lagenaria. For the same compound, the inhibition of growth at 50 µg/mL was determined as 25% with Cercospora beticola, 0% in the test on Puccinia triticina, 0% in test [3] and 0% with Alternaria solani. Also, the inhibition at 500 µg/mL in the test with Tobacco mosaic virus [1] stood at 70%. This compound returned an inhibition at 100 µg/mL in the test with Tobacco mosaic virus [2] of 8%.

One may read the inhibition as the relative decrease from the control value, in per cent. A high value points to strong suppression.

The record behind these values is ChEMBL document CHEMBL3044755, “5-Methyl-1,2,3-thiadiazoles synthesized via ugi reaction and their fungicidal and antiviral activities” (J Agric Food Chem, 2010).
